≈ marks a conversion by molar mass, not a printed value.
Experiments:
Format in all cases: functional
Candida albicans = assay: Antifungal activity against Candida albicans ATCC Y0109 after 24 hrs by micro-broth dilution method; conditions: ATCC Y0109, 24 h
Summary of the method: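 ATCC quality-control strain, tested in every assay. NCCLS M27-A2 broth microdilution. Compounds were dissolved in DMSO, serially diluted in growth medium, inoculated and incubated at 35 °C, with growth read at 24 h. MIC80 is the first well with about 80% growth reduction relative to the drug-free control. Each test was run three times and the mean of replicates taken.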

Cryptococcus neoformans = assay: Antifungal activity against Cryptococcus neoformans ATCC BLS108 after 72 hrs by micro-broth dilution method; conditions: ATCC BLS108, 72 h
Summary of the method: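 Quality-control ATCC strain included in each assay. Microbroth dilution per NCCLS M27-A2. DMSO-dissolved compounds were serially diluted in growth medium, inoculated and held at 35 °C, with MIC read at 72 h. MIC80 is the first well showing about 80% growth reduction versus the drug-free well. Tests were done in triplicate and the mean reported.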

Aspergillus fumigatus = assay: Antifungal activity against Aspergillus fumigatus clinical isolate by micro-broth dilution method
Summary of the method: (§1)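 Clinical isolate. MIC by broth microdilution following the NCCLS M27-A2 reference method for yeasts. Compounds were dissolved in DMSO, serially diluted in growth medium, inoculated and incubated at 35 °C. MIC80 is the first well with about 80% less growth than the drug-free well. Each test was run three times and the mean of replicates reported.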

Candida parapsilosis = assay: Antifungal activity against Candida parapsilosis clinical isolate by micro-broth dilution method; conditions: Lodderomyces parapsilosis; summary of the method: as §1
Candida tropicalis = assay: Antifungal activity against Candida tropicalis clinical isolate by micro-broth dilution method; summary of the method: as §1
Trichophyton rubrum = assay: Antifungal activity against Trichophyton rubrum clinical isolate by micro-broth dilution method; summary of the method: as §1
[1] = Antifungal activity against Fonsecaea compacta clinical isolate by micro-broth dilution method; summary of the method: as §1
Nannizzia gypsea = assay: Antifungal activity against Microsporum gypseum clinical isolate by micro-broth dilution method; summary of the method: as §1

SMILES	MIC80 (Candida albicans)	MIC80 (Cryptococcus neoformans)	MIC80 (Aspergillus fumigatus)	MIC80 (Candida parapsilosis)	MIC80 (Candida tropicalis)	MIC80 (Trichophyton rubrum)	MIC80 [1]	MIC80 (Nannizzia gypsea)
O=C(/C=C/c1ccc(Br)cc1)Nc1ccc(N2CCN(CC(O)(Cn3cncn3)c3ccc(F)cc3F)CC2)c(C(F)(F)F)c1 (configuration not stated)	1 µg/mL (≈ 1.45 µM)	0.25 µg/mL (≈ 0.362 µM)	1 µg/mL (≈ 1.45 µM)	–	–	–	–	–
COc1cccc(OC)c1/C=C/C(=O)Nc1ccc(N2CCN(CC(O)(Cn3cncn3)c3ccc(F)cc3F)CC2)c(C(F)(F)F)c1 (configuration not stated)	0.25 µg/mL (≈ 0.372 µM)	1 µg/mL (≈ 1.49 µM)	> 64 µg/mL	–	–	–	–	–
CCc1ccc(C(=O)Nc2ccc(N3CCN(CC(O)(Cn4cncn4)c4ccc(F)cc4F)CC3)c(C(F)(F)F)c2)cc1 (configuration not stated)	0.25 µg/mL (≈ 0.407 µM)	0.0625 µg/mL (≈ 0.102 µM)	4 µg/mL (≈ 6.51 µM)	–	–	–	–	–
O=C(/C=C/c1ccccc1[N+](=O)[O-])Nc1ccc(N2CCN(CC(O)(Cn3cncn3)c3ccc(F)cc3F)CC2)c(C(F)(F)F)c1 (configuration not stated)	0.25 µg/mL (≈ 0.38 µM)	0.25 µg/mL (≈ 0.38 µM)	> 64 µg/mL	–	–	–	–	–
C[C@@H](c1ncncc1F)[C@](O)(Cn1cncn1)c1ccc(F)cc1F [VORICONAZOLE]	0.0156 µg/mL (≈ 0.0447 µM)	0.0156 µg/mL (≈ 0.0447 µM)	1 µg/mL (≈ 2.86 µM)	1 µg/mL (≈ 2.86 µM)	0.25 µg/mL (≈ 0.716 µM)	0.0039 µg/mL (≈ 0.0112 µM)	0.0156 µg/mL (≈ 0.0447 µM)	0.0039 µg/mL (≈ 0.0112 µM)
O=C(Nc1ccc(N2CCN(CC(O)(Cn3cncn3)c3ccc(F)cc3F)CC2)c(C(F)(F)F)c1)c1ccncc1 (configuration not stated)	0.0625 µg/mL (≈ 0.106 µM)	0.25 µg/mL (≈ 0.425 µM)	1 µg/mL (≈ 1.7 µM)	–	–	–	–	–
O=C(Nc1ccc(N2CCN(CC(O)(Cn3cncn3)c3ccc(F)cc3F)CC2)c(C(F)(F)F)c1)c1cccc(C(F)(F)F)c1 (configuration not stated)	0.0625 µg/mL (≈ 0.0955 µM)	0.0625 µg/mL (≈ 0.0955 µM)	16 µg/mL (≈ 24.4 µM)	–	–	–	–	–
O=C(/C=C/c1ccccc1F)Nc1ccc(N2CCN(CC(O)(Cn3cncn3)c3ccc(F)cc3F)CC2)c(C(F)(F)F)c1 (configuration not stated)	0.0625 µg/mL (≈ 0.0991 µM)	0.25 µg/mL (≈ 0.396 µM)	4 µg/mL (≈ 6.34 µM)	–	–	–	–	–
O=C(Nc1ccc(N2CCN(CC(O)(Cn3cncn3)c3ccc(F)cc3F)CC2)c(C(F)(F)F)c1)c1ccc(Cl)cc1 (configuration not stated)	4 µg/mL (≈ 6.44 µM)	> 64 µg/mL	4 µg/mL (≈ 6.44 µM)	0.25 µg/mL (≈ 0.403 µM)	1 µg/mL (≈ 1.61 µM)	4 µg/mL (≈ 6.44 µM)	4 µg/mL (≈ 6.44 µM)	0.25 µg/mL (≈ 0.403 µM)
CCCCCCC(=O)Nc1ccc(N2CCN(CC(O)(Cn3cncn3)c3ccc(F)cc3F)CC2)c(C(F)(F)F)c1 (configuration not stated)	1 µg/mL (≈ 1.68 µM)	1 µg/mL (≈ 1.68 µM)	> 64 µg/mL	4 µg/mL (≈ 6.73 µM)	4 µg/mL (≈ 6.73 µM)	4 µg/mL (≈ 6.73 µM)	16 µg/mL (≈ 26.9 µM)	4 µg/mL (≈ 6.73 µM)
O=C(/C=C/c1ccc(Cl)cc1)Nc1ccc(N2CCN(CC(O)(Cn3cncn3)c3ccc(F)cc3F)CC2)c(C(F)(F)F)c1 (configuration not stated)	1 µg/mL (≈ 1.55 µM)	0.25 µg/mL (≈ 0.386 µM)	1 µg/mL (≈ 1.55 µM)	–	–	–	–	–
CCCC(=O)Nc1ccc(N2CCN(CC(O)(Cn3cncn3)c3ccc(F)cc3F)CC2)c(C(F)(F)F)c1 (configuration not stated)	1 µg/mL (≈ 1.81 µM)	1 µg/mL (≈ 1.81 µM)	> 64 µg/mL	0.25 µg/mL (≈ 0.452 µM)	1 µg/mL (≈ 1.81 µM)	4 µg/mL (≈ 7.24 µM)	4 µg/mL (≈ 7.24 µM)	1 µg/mL (≈ 1.81 µM)
O=C(Nc1ccc(N2CCN(CC(O)(Cn3cncn3)c3ccc(F)cc3F)CC2)c(C(F)(F)F)c1)c1ccc(F)cc1 (configuration not stated)	4 µg/mL (≈ 6.62 µM)	16 µg/mL (≈ 26.5 µM)	4 µg/mL (≈ 6.62 µM)	0.25 µg/mL (≈ 0.414 µM)	1 µg/mL (≈ 1.65 µM)	4 µg/mL (≈ 6.62 µM)	4 µg/mL (≈ 6.62 µM)	1 µg/mL (≈ 1.65 µM)
O=C(/C=C/c1ccccc1Cl)Nc1ccc(N2CCN(CC(O)(Cn3cncn3)c3ccc(F)cc3F)CC2)c(C(F)(F)F)c1 (configuration not stated)	0.0625 µg/mL (≈ 0.0966 µM)	0.25 µg/mL (≈ 0.386 µM)	4 µg/mL (≈ 6.18 µM)	–	–	–	–	–
CC(C)(C)c1ccc(C(=O)Nc2ccc(N3CCN(CC(O)(Cn4cncn4)c4ccc(F)cc4F)CC3)c(C(F)(F)F)c2)cc1 (configuration not stated)	4 µg/mL (≈ 6.22 µM)	0.25 µg/mL (≈ 0.389 µM)	> 64 µg/mL	0.25 µg/mL (≈ 0.389 µM)	1 µg/mL (≈ 1.56 µM)	4 µg/mL (≈ 6.22 µM)	4 µg/mL (≈ 6.22 µM)	4 µg/mL (≈ 6.22 µM)
OC(Cn1cncn1)(Cn1cncn1)c1ccc(F)cc1F [FLUCONAZOLE]	4 µg/mL (≈ 13.1 µM)	1 µg/mL (≈ 3.27 µM)	64 µg/mL (≈ 209 µM)	1 µg/mL (≈ 3.27 µM)	1 µg/mL (≈ 3.27 µM)	0.25 µg/mL (≈ 0.816 µM)	16 µg/mL (≈ 52.2 µM)	0.25 µg/mL (≈ 0.816 µM)
O=C(/C=C/c1ccc(F)cc1)Nc1ccc(N2CCN(CC(O)(Cn3cncn3)c3ccc(F)cc3F)CC2)c(C(F)(F)F)c1 (configuration not stated)	0.0156 µg/mL (≈ 0.0247 µM)	0.25 µg/mL (≈ 0.396 µM)	4 µg/mL (≈ 6.34 µM)	–	–	–	–	–
N#Cc1cccc(/C=C/C(=O)Nc2ccc(N3CCN(CC(O)(Cn4cncn4)c4ccc(F)cc4F)CC3)c(C(F)(F)F)c2)c1 (configuration not stated)	0.25 µg/mL (≈ 0.392 µM)	0.25 µg/mL (≈ 0.392 µM)	4 µg/mL (≈ 6.27 µM)	–	–	–	–	–
CCC(=O)Nc1ccc(N2CCN(CC(O)(Cn3cncn3)c3ccc(F)cc3F)CC2)c(C(F)(F)F)c1 (configuration not stated)	0.25 µg/mL (≈ 0.464 µM)	1 µg/mL (≈ 1.86 µM)	16 µg/mL (≈ 29.7 µM)	1 µg/mL (≈ 1.86 µM)	0.25 µg/mL (≈ 0.464 µM)	1 µg/mL (≈ 1.86 µM)	4 µg/mL (≈ 7.43 µM)	1 µg/mL (≈ 1.86 µM)
